# The source made the active and inactive calls. No cut-off for these calls is given here.
# Columns and labels:
# [1] = system: RAW264.7; experiment: Cytotoxicity against mouse RAW264.7 cells assessed as increase in cell viability at 64 uM incubated for 24 hrs by MTT assay relative to control; assay type: cell-based; conditions: raw264.7, 24 h
# How it was run: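 RAW264.7 macrophages were grown in DMEM with 10% FBS, 2 mM glutamine and penicillin/streptomycin at 37 °C in 5% CO2. Cells seeded at 1.0-2.0 × 10^4 per well and treated with peptide (final 0.25-64 µM) for 24 h at 37 °C. MTT at 0.5 mg/mL added for 4 h, formazan dissolved in DMSO, read at 570 nm.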
# [2] = system: Staphylococcus aureus; experiment: Antibacterial activity against Staphylococcus aureus ATCC 29213 assessed as bacterial growth inhibition incubated for 18 to 24 hrs in presence of 4.5 mM KCl by microtiter broth dilution method (reference value: 0.43 to > 71.5 uM); assay type: functional; conditions: time 18-24 hrs
# [3] = system: Staphylococcus aureus; experiment: Antibacterial activity against Staphylococcus aureus GIM 1.160 assessed as bacterial growth inhibition incubated for 18 to 24 hrs by microtiter broth dilution method; assay type: functional; conditions: time 18-24 hrs
# How it was run: (§1)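 Log-phase cells (grown overnight at 37 °C, subcultured in MHB) diluted to 10^5 CFU/mL in MHB and mixed 1:1 with serial peptide dilutions prepared in 0.01% acetic acid/0.2% BSA. Incubated 37 °C for 18-24 h. MIC is the lowest concentration giving no growth by OD492. Reported as the average of 3-5 independent experiments.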
# [4] = system: Escherichia coli; experiment: Antibacterial activity against Escherichia coli O157:H7 CICC 21530 assessed as bacterial growth inhibition incubated for 18 to 24 hrs in presence of 150 mM NaCl by microtiter broth dilution method (reference value: 0.85 to > 71.5 uM); assay type: functional; conditions: time 18-24 hrs
# [5] = system: Salmonella typhimurium; experiment: Antibacterial activity against Salmonella typhimurium CMCC 51005 assessed as bacterial growth inhibition incubated for 18 to 24 hrs by microtiter broth dilution method; assay type: functional, Salmonella enterica subsp. enterica serovar Typhimurium; conditions: Salmonella enterica, time 18-24 hrs; how it was run: as §1
# [6] = system: Cell membrane; experiment: Induction of outer membrane permeabilization in Escherichia coli O157:H7 CICC 21530 assessed as increase in fluorescence intensity by NPN-dye based fluorescence assay; assay type: subcellular; conditions: dose 0.625-7.5 µM
# [7] = system: RAW264.7; experiment: Antiinflammatory activity against mouse RAW264.7 cells assessed as inhibition of LPS-induced TNF-alpha production at 0.5 to 64 uM measured after 24 hrs by […] ELISA; assay type: functional, cell-based; conditions: dose 0.5-64 µM
# How it was run: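 RAW264.7 cells plated at 1-2 × 10^5 cells/mL and stimulated with 500 ng/mL LPS with or without peptide (0.5-64 µM) for 24 h at 37 °C. Controls were untreated cells and LPS alone. TNF-α in the supernatant measured by ELISA. NO measured by Griess reagent (1% sulfanilamide, 0.1% naphthylethylenediamine, 5% phosphoric acid).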
# [8] = system: Shigella flexneri; experiment: Antibacterial activity against Shigella flexneri CMCC 51571 assessed as bacterial growth inhibition incubated for 18 to 24 hrs by microtiter broth dilution method; assay type: functional; conditions: time 18-24 hrs; how it was run: as §1
# [9] = system: Staphylococcus aureus; experiment: Antibacterial activity against Staphylococcus aureus ATCC 29213 assessed as bacterial growth inhibition incubated for 18 to 24 hrs in presence of 1 mM MgCl2 by microtiter broth dilution method (reference value: 0.43 to > 71.5 uM); assay type: functional; conditions: time 18-24 hrs
# [10] = system: Listeria monocytogenes; experiment: Antibacterial activity against Listeria monocytogenes CICC 21633 assessed as bacterial growth inhibition incubated for 18 to 24 hrs by microtiter broth dilution method; assay type: functional; conditions: time 18-24 hrs; how it was run: as §1
# [11] = system: HepG2; experiment: Cytotoxicity against human HepG2 cells assessed as reduction in cell viability incubated for 24 hrs by MTT assay; assay type: functional, cell-based
# How it was run: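 HepG2 survival measured by MTT assay over a peptide range of 0.25-64 µM.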
# [12] = system: Escherichia coli; experiment: Antibacterial activity against Escherichia coli O157:H7 CICC 21530 assessed as bacterial growth inhibition incubated for 18 to 24 hrs in presence of 1 mM MgCl2 by microtiter broth dilution method (reference value: 0.85 to > 71.5 uM); assay type: functional; conditions: time 18-24 hrs
# [13] = system: Staphylococcus aureus; experiment: Antibacterial activity against Staphylococcus aureus ATCC 29213 assessed as bacterial growth inhibition incubated for 18 to 24 hrs by microtiter broth dilution method; assay type: functional; conditions: time 18-24 hrs; how it was run: as §1
# [14] = system: Salmonella paratyphi; experiment: Antibacterial activity against Salmonella paratyphi A CICC 20501 assessed as bacterial growth inhibition incubated for 18 to 24 hrs by microtiter broth dilution method; assay type: functional, Salmonella enterica subsp. enterica serovar Paratyphi A; conditions: Salmonella enterica, time 18-24 hrs
# How it was run: (§2)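 Log-phase bacteria grown at 37 °C in MHB, diluted to 10^5 CFU/mL, mixed 1:1 with serial peptide dilutions (peptide diluted in 0.01% acetic acid, 0.2% BSA); 37 °C for 18-24 h. MIC read by OD492 as lowest concentration giving no growth; mean of 3-5 independent experiments.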
# [15] = system: Escherichia coli; experiment: Antibacterial activity against Escherichia coli O157:H7 CICC 21530 assessed as bacterial growth inhibition incubated for 18 to 24 hrs in presence of 6 mM NH4Cl by microtiter broth dilution method (reference value: 0.85 to > 71.5 uM); assay type: functional; conditions: time 18-24 hrs
# [16] = system: Escherichia coli; experiment: Bactericidal activity against Escherichia coli O157:H7 CICC 21530 assessed as bacterial killing at 1 times MIC by time kill assay; assay type: functional, organism-based; conditions: time 1085.0 min, TDE = time-dependent effect
# [17] = system: Escherichia coli; experiment: Antibacterial activity against Escherichia coli ATCC 25922 assessed as bacterial growth inhibition incubated for 18 to 24 hrs by microtiter broth dilution method; assay type: functional; conditions: time 18-24 hrs; how it was run: as §1
# [18] = system: Escherichia coli; experiment: Antibacterial activity against Escherichia coli O157:H7 CICC 21530 assessed as bacterial growth inhibition incubated for 18 to 24 hrs by microtiter broth dilution method; assay type: functional; conditions: time 18-24 hrs; how it was run: as §2
# [19] = system: Bacillus pumilus; experiment: Antibacterial activity against Bacillus pumilus CMCC 63202 assessed as bacterial growth inhibition incubated for 18 to 24 hrs by microtiter broth dilution method; assay type: functional; conditions: time 18-24 hrs; how it was run: as §1
# [20] = system: Salmonella enterica subsp. enterica serovar Paratyphi B; experiment: Antibacterial activity against Salmonella paratyphi B CICC 21495 assessed as bacterial growth inhibition incubated for 18 to 24 hrs by microtiter broth dilution method; assay type: functional; conditions: time 18-24 hrs; how it was run: as §2
# [21] = system: Vibrio parahaemolyticus; experiment: Antibacterial activity against Vibrio parahaemolyticus CICC 21617 assessed as bacterial growth inhibition incubated for 18 to 24 hrs by broth dilution method; assay type: functional; conditions: time 18-24 hrs; how it was run: as §1
# [22] = system: Micrococcus luteus; experiment: Antibacterial activity against Micrococcus luteus CMCC 28001 assessed as bacterial growth inhibition incubated for 18 to 24 hrs by microtiter broth dilution method; assay type: functional; conditions: time 18-24 hrs; how it was run: as §1
# [23] = system: Erythrocyte; experiment: Hemolytic activity against human red blood cells assessed as hemoglobin release at 64 uM measured after 1 hr by microplate reader analysis; assay type: ADME, cell-based
# How it was run: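 Fresh heparinized human RBCs washed three times in 10 mM PBS pH 7.4 and resuspended to about 1% (v/v) (5.4 × 10^8 cells/mL). Mixed 1:1 with peptide in PBS for 1 h at 37 °C, then centrifuged. Supernatant hemoglobin read at A540. PBS set as 0% and 0.1% Triton X-100 as 100% hemolysis. MHC is the concentration causing 10% hemolysis.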
Substance,Activity [1] [%],MIC [2] [µM],MIC [3] [µM],MIC [4] [µM],MIC [5] [µM],Activity [6],Activity [7],MIC [8] [µM],MIC [9] [µM],MIC [10] [µM],Activity [11],MIC [12] [µM],MIC [13] [µM],MIC [14] [µM],MIC [15] [µM],Activity [16],MIC [17] [µM],MIC [18] [µM],MIC [19] [µM],MIC [20] [µM],also measured
H-WGRAFRRGVRRLARGGRR-NH2,74.8,7.33,7.33,14.7,> 58.6,Dose-dependent effect,Active,7.33,3.67,7.33,Dose-dependent effect,3.67,14.7,7.33,3.67,Tde,14.7,3.67,> 58.6,3.67,MIC [21]: 29.3 µM; MIC [22]: 7.33 µM; Activity [23]: Non-Toxic
H-WGRAFRRLVRRLARGLRR-NH2,64.79,0.87,1.74,13.9,13.9,Dose-dependent effect,Active,3.49,1.74,1.74,Dose-dependent effect,6.97,3.49,3.49,3.49,Tde,27.9,6.97,55.8,6.97,MIC [21]: 13.9 µM; MIC [22]: 27.9 µM; Activity [23]: Non-Toxic
H-WGRAFSAGVHRLANGGNG-NH2,77.58,> 70.1,70.1,> 70.1,> 70.1,Dose-dependent effect,Active,> 70.1,> 70.1,> 70.1,Dose-dependent effect,> 70.1,> 70.1,> 70.1,> 70.1,Tde,> 70.1,> 70.1,> 70.1,> 70.1,MIC [21]: > 70.1 µM; MIC [22]: > 70.1 µM; Activity [23]: Non-Toxic
H-WGRAFSAGVHRLARGGRG-NH2,87.22,> 67,> 67,> 67,> 67,Dose-dependent effect,Active,> 67,> 67,67,Dose-dependent effect,67,> 67,33.5,8.35,Tde,> 67,16.8,> 67,> 67,MIC [21]: > 67 µM; MIC [22]: > 67 µM; Activity [23]: Non-Toxic
H-WGRAFSRGVRRLARGGRG-NH2,85.48,> 63.5,15.9,15.9,> 63.5,Dose-dependent effect,Active,15.9,> 63.5,31.8,Dose-dependent effect,7.94,31.8,15.9,7.94,Tde,31.8,7.94,> 63.5,15.9,MIC [21]: > 63.5 µM; MIC [22]: > 63.5 µM; Activity [23]: Non-Toxic
H-WLRAFRRLVRRLARLLRR-NH2,48.25,1.66,1.66,> 53.2,> 53.2,Dose-dependent effect,Active,1.66,0.83,3.32,Dose-dependent effect,> 53.2,6.65,6.65,> 53.2,Tde,13.3,3.32,26.6,3.32,MIC [21]: 6.65 µM; MIC [22]: 13.3 µM; Activity [23]: Non-Toxic

# Reference: ChEMBL document CHEMBL4765236, “Insights into the Antimicrobial Activity and Cytotoxicity of Engineered α-Helical Peptide Amphiphiles” (J Med Chem, 2016)
